# Bioassay records: PubChem, several laboratories
# NR2E3 ag-1: agonists of human NR2E3 nuclear receptor. Q9Y5X4. CHO-S Gal4-NCOR/VP16-NR2E3 two-hybrid, luciferase. inhibition of corepressor binding, % at 3.98 µM. 0.35% of 360,000 active. AID 602229;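 active means inhibition above the mean of all tested compounds plus 3 SD, cut at about 70% in these data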;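 further: 0% = DMSO with NR2E3 transfected cells and 100% = cells lacking NR2E3 construct; higher means lower luciferase signal from less NR2E3 corepressor binding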
# MsrA inhibitor: inhibits bovine methionine sulfoxide reductase A; purified bovine MsrA, absorbance read-out; inhibition, % at 15.5 µM; 0.75% of 360,000 active; in the data active means inhibition above about 4.5%;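 further: 0% = vehicle wells with enzyme and 100% = reference inhibitor wells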
# NR2E3 ag-2: activates human photoreceptor nuclear receptor NR2E3; AID 2300; inhibition of corepressor binding, % at 4.78 µM; GST-NR2E3/biotin-RetCOR TR-FRET, 1536-well; Q9Y5X4; 0.12% of 320,000 active;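 active means percent inhibition above the cutoff of mean plus 3 SD of all tested compounds, set per screening campaign, cut at about 20% in these data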;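 further: 0% = DMSO wells and 100% = biotin wells as full block of FRET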
#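 System: GST-tagged NR2E3 plus biotinylated RetCOR corepressor; Amount: 1.35 nM GST-tagged NR2E3 final; Dosing: single nominal compound dose of 4.8 µM; Schedule: 5 h incubation at 4 °C; Technique: TR-FRET with europium anti-GST and streptavidin-D2, 340 nm excitation; Controls: biotin wells as high control, 0.6% DMSO wells as low control.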
# GalR3 antag: human GalR3 antagonism | O60755 | HEK293 GalR3-CNG cAMP membrane potential fluorescence; galR3 body fused to GalR1 C-terminus | inhibition, % at 3 µM | 0.44% of 360,000 active | AID 651719;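 active means inhibition above the screen-wide average plus 3 SD, cut at about 13% in these data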;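 further: forskolin and galanin both at EC90 stimulate the cells; cAMP rise reported by CNG channel membrane potential dye signal; 0% = forskolin plus galanin with DMSO and 100% = forskolin alone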
# Target sequence (O60755 1-299 limits assumed): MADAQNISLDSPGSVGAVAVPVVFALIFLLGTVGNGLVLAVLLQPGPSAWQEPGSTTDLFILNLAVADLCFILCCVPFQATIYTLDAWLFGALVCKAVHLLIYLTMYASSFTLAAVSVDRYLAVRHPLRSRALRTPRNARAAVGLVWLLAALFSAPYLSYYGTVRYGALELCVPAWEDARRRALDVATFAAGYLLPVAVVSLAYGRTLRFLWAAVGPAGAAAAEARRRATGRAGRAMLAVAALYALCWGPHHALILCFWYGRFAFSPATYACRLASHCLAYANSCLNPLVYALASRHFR
# NadD inh: blocks S. aureus nicotinate mononucleotide adenylyltransferase; purified NadD enzyme, colorimetric absorbance read-out; inhibition, % at 20 µM; 0.78% of 360,000 active; AID 602399; in the data active means inhibition above about 26%
# bovine MsrA act: bovine methionine sulfoxide reductase A activation; purified bovine MsrA, absorbance read-out; activation, % at 10.6 µM; 0.3% of 360,000 active; in the data active means activation above about 7.5%;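 further: 0% = vehicle and 100% = reference activator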
# NadD inh conf: NadD (S. aureus) inhibition, single concentration confirmation; shares compounds with NadD inh; purified S. aureus NadD, colorimetric enzyme assay; inhibition, % at 20 µM; 13% of 2,000 active; in the data active means inhibition mostly above about 42%, no sharp cut-off; inactive means mostly below about 42%
# The depositor's hits bear a star; nt = no result given; ! = not confirmed by another sample. Shown are actives, neighbours in structure and some others; about 2.5% of the full set was active somewhere.
SMILES,NR2E3 ag-1,MsrA inhibitor,NR2E3 ag-2,GalR3 antag,NadD inh,bovine MsrA act,NadD inh conf
CC[n+]1c(/C=C/N(C)c2ccccc2)oc2ccccc21,-19,4.7*,4,-1,-7,-9,nt
COc1ccc(/C=C/C(=O)NC(=S)NNC(=O)[C@H]2C[C@@H]2c2ccccc2)cc1OC,17,0,3,-11,59*,1,13
C/C(=N/NC(=O)c1ccncc1)c1ccccc1,-15,1,-1,-12,2,-1,nt
O=C(CCCn1c(=S)[nH]c2cc3c(cc2c1=O)OCO3)N1CCN(c2ccc(Cl)cc2)CC1,3,2,2,-2,35*,0,18
COc1cc(F)ccc1-c1cc(C(=O)NCc2cccs2)[nH]n1,-24,2,nt,-8,0,1,nt
Cc1cc(C)c2nc(N3C(=O)C(O)=C(C(=O)c4ccco4)C3c3ccco3)sc2c1 (stereo not given),-27,0,12,7,39*,-4,46
COc1cccc(OC)c1C(=O)Oc1ccc2c(c1)O/C(=C\c1ccncc1)C2=O,-4,0,0,-5,7,-3,nt
Cc1ccc(NC(=O)NC2CC(=O)N(c3ccc4c(c3)OCCO4)C2)cc1 (stereo not given),12,-1,2,-3,-5,-3,nt
CCN(CC)C(=O)c1sc(NC(=O)c2ccc3c(c2)OCO3)c(C#N)c1C,-9,2,0,-1,-2,-13,nt
CCOc1cc(NC(=S)NCC2CCCO2)c(OCC)cc1NC(=O)c1ccccc1F (stereo not given),-16,4,4,0,-2,-2,nt
Cc1ccc(NC(=O)c2cc3c(s2)CCCC3)cc1S(=O)(=O)Nc1ccccc1Cl,9,1,2,-1,30*,-9,14
CC(=O)/C(N=Nc1ccc2c(c1)OCO2)=C(\C)O,-45,1,2,-1,-1,-3,nt
COc1ccc(S(=O)(=O)N2CCC(C(=O)NCCN3CCOCC3)CC2)cc1OC,6,2,2,-8,33*,-2,3
COc1ccc(S(=O)(=O)NCc2cccnc2)cc1NC(=O)c1ccccc1C,-1,1,nt,-8,83*,-2,38
CN(CCC#N)C(=O)COC(=O)c1c2c(nc3ccccc13)/C(=C\c1ccco1)CC2,-33,2,nt,-3,42*,-4,58*
Cc1sc(NC(=O)Cc2ccc3c(c2)OCO3)nc1-c1ccc2c(c1)CCN2C(=O)c1ccccc1F,0,0,6,4,37*,-5,20
COc1ccc2cc(-c3cc(C(=O)OCC(=O)Nc4c(C)n(C)n(-c5ccccc5)c4=O)c4ccccc4n3)ccc2c1,-136,-1,nt,-5,40*,-9,12
CC(C)c1ccc(Nc2nnc(SCC(=O)Nc3ncc(S(=O)(=O)c4ccc([N+](=O)[O-])cc4)s3)s2)cc1,4,0,0,-10,36*,-2,9
NC(=O)[C@H]1CC2(CC(c3cccc(NC(=O)CC(c4ccccc4)c4ccccc4)c3)=NO2)CN1C(=O)CC(c1ccccc1)c1ccccc1 (stereo not given in full),15,0,-2,-10,42*,-6,19
Cc1cc(OCC(=O)Nn2cnnc2)c(C)cc1Br,1,0,2,-1,-4,-5,nt
COc1ccccc1-n1c(SCC(=O)NC2CCS(=O)(=O)C2)nc2cc([N+](=O)[O-])ccc21 (stereo not given),-10,2,0,0,3,-3,nt
COc1ccc(CN(CC(O)COc2cccc3[nH]cc(C)c23)C(C)(C)C)cc1 (stereo not given),-24,-1,2,-15,-11,-1,nt
CSc1ncccc1C(=O)NCCc1ccc(Cl)cc1,12,2,4,-6,-2,-11,nt
COC(=O)C1=C(C)N(C2CCCC2)C(=O)C1(NC(C)=O)C(F)(F)F (stereo not given),-6,0,-1,1,6,1,nt
CN(C)c1ccc(-c2cccc(C3CC=CC4C3C(=O)N(Cc3ccccc3)C4c3ccc(C(F)(F)F)cc3)c2)cc1 (stereo not given),-72,0,5,-4,31*,-1,13
SMILES,NR2E3 ag-1,MsrA inhibitor,NR2E3 ag-2,GalR3 antag,NadD inh,bovine MsrA act,NadD inh conf
Cc1cc(C)n(-c2nc(N(C)C)nc(N(C)C)n2)n1,8,0,-6,-4,9,-3,nt
N#CCC(=O)Nc1ccc(C(=O)OCC(=O)Nc2ccc3ccccc3c2)cc1,2,0,-1,-4,46*,-1,40
C=CCn1c(=NC(=O)c2ccc(S(=O)(=O)N3CCc4ccccc4C3)cc2)sc2cc(S(N)(=O)=O)ccc21,6,3,1,8,32*,-7,-4
CNc1ccc(Br)cc(C(=O)/C=C/c2ccc3c(c2)OCO3)c1=O,-14,1,0,-2,40*,-5,20
Cc1ccc(C)c(N2CCN(c3ccc4cc(S(=O)(=O)N5CCCCC5)ccc4n3)CC2)c1,17,0,0,2,32*,-10,16
Clc1ccc(C2=Nn3c(nnc3-c3cc(-c4ccccc4)n[nH]3)SC2)cc1,-12,0,-1,-4,45*,-3,30
O=C(NCc1nc2ccccc2[nH]1)C1=C[C@H](c2csc3ccccc23)C[C@H](OCc2ccc(CO)cc2)O1,-2,2,0,4,32*,-2,45
Cc1ccc(-c2nn(-c3ccccc3)cc2/C=N/n2c(-c3ccncc3)n[nH]c2=S)cc1,-13,-1,-2,0,39*,0,3
COc1ccccc1N1CC(C(=O)Nc2ccc(S(=O)(=O)N3CCCC3)cc2)CC1=O (stereo not given),-24,0,nt,-5,-2,-2,nt
COCCCNC(=O)Cn1nnc(-c2ccccc2NC(=O)c2ccccc2F)n1,-24,-1,-2,3,-6,-1,nt
CCn1c(SCC(=O)N2CCC(C)CC2)nc2c(c1=O)SC(C)C2 (stereo not given),-28,1,-1,0,3,-5,nt
NS(=O)(=O)c1cccc(NC(=O)COC(=O)c2cc(-c3ccc(Cl)cc3)nc3ccccc23)c1,-29,1,2,-2,32*,-2,37
COC(=O)[C@H](C)NC(=O)NCc1ccco1,-9,nt,3,nt,-7,2,nt
Cc1cc([N+](=O)[O-])ccc1-c1ccc(/C=N/NC(=O)c2ccc(Br)o2)o1,-27,0,0,0,31*,-1,9
Cn1c(CO)cnc1SCC(=O)c1ccc(F)cc1,-51,1,3,-10,-6,-5,nt
